From ChEMBL document CHEMBL1765083, “Design, synthesis, and biological evaluation of thiazoles targeting flavivirus envelope proteins” (J Med Chem, 2011)

Legend:
Yellow fever virus [1] = assay: Antiviral activity against Yellow fever virus 17D expressing IRES-luciferase gene infected in BHK cells assessed as inhibition of viral production after 36 hrs by luciferase reporter assay relative to control; format: functional
In short: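 Controls: uninfected, infected, and DMSO-treated infected cells. After ~36 h at 37 °C, 5% CO2, cells lysed and firefly luciferase luminescence read. IC50 from nonlinear regression versus DMSO-treated infected cells.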

[2] = Growth inhibition of BHK15 cells after 36 hrs by XTT assay; format: cell-based, Mesocricetus auratus; settings: hamster
In short: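 Uninfected confluent BHK-15 cells (MEM, 10% FBS) overlaid with serial compound dilutions from DMSO stocks, ~36 h at 37 °C, 5% CO2. Medium replaced, XTT substrate added, 2 h at 37 °C, then OD450 read. GI50 calculated relative to cells given 1% DMSO.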

Yellow fever virus [3] = assay: Antiviral activity against Yellow fever virus 17D expressing IRES-luciferase gene infected in BHK cells assessed as inhibition of viral production at 50 uM after 36 hrs by luciferase reporter assay; format: functional, cell-based
[4] = Therapeutic index, ratio of GI50 for BHK15 cells to EC50 for Yellow fever virus 17D; format: cell-based; settings: hamster, read-out: TI
[5] = Half life in rat plasma; format: ADME
In short: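 Reconstituted lyophilized rat plasma warmed 15 min at 37 °C, diluted with 0.01 M saline to 80% plasma, then warmed 5 min more. Compound in DMSO added; mixture kept at 37 °C. Timed aliquots quenched in methanol and centrifuged; supernatants analysed by C18 HPLC (85:15 methanol/water, room temperature). Half-life from regression of concentration versus time.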

Row | SMILES | inhibition (INH) (Yellow fever virus [1]) | GI50 at 36 h [2] | EC50 (Yellow fever virus [3]) | selectivity ratio [4] | half-life [5]
1 | COC(=O)c1sc(-c2ccc(Cl)cc2)nc1C=O | 99.9% | 36.4 µM | 42.8 µM | – | –
2 | CONC(=O)c1sc(-c2ccc(Cl)cc2)nc1C(Br)Br | 93.6% | 81.4 µM | 1.7 µM | – | –
3 | NC(=O)c1sc(-c2ccc(Cl)cc2)nc1C(Br)Br | 99.8% | 99.7 µM | 1.7 µM | – | –
4 | CN(C)C(=O)c1sc(-c2ccc(Cl)cc2)nc1C(Br)Br | 93.2% | 163 µM | 20 µM | – | –
5 | CNC(=O)c1sc(-c2ccc(Cl)cc2)nc1C(Br)Br | 99.7% | 74.6 µM | 1.8 µM | – | –
6 | CCN(CC)C(=O)c1sc(-c2ccc(Cl)cc2)nc1C(Br)Br | 99.8% | 63.5 µM | 13.7 µM | – | –
7 | C=CCNC(=O)c1sc(-c2ccc(Cl)cc2)nc1C(Br)Br | 99.9% | 40.8 µM | 1.6 µM | – | –
8 | CCNC(=O)c1sc(-c2ccc(Cl)cc2)nc1C(Br)Br | 99.9% | 33.3 µM | 2.7 µM | – | –
9 | C#CCNC(=O)c1sc(-c2ccc(Cl)cc2)nc1C(Br)Br | 99.7% | 23.9 µM | 1.7 µM | – | –
10 | CCOC(=O)c1sc(-c2ccc(Cl)cc2)nc1C(Br)Br | 98.1% | 94.6 µM | 8.7 µM | – | –
11 | CC(C)OC(=O)c1sc(-c2ccc(Cl)cc2)nc1C(Br)Br | 84.4% | 372 µM | 19.9 µM | – | –
12 | CCSC(=O)c1sc(-c2ccc(Cl)cc2)nc1C(Br)Br | 99.7% | 81.4 µM | 1.6 µM | – | –
13 | CSC(=O)c1sc(-c2ccc(Cl)cc2)nc1C(Br)Br | 99.6% | 369 µM | 1.4 µM | 256 | 24.7 h
14 | CC(=O)c1sc(-c2ccc(Cl)cc2)nc1C(Br)Br | 99.9% | 83.5 µM | 1.3 µM | – | –
15 | CN(C)/C=C/C(=O)c1sc(-c2ccc(Cl)cc2)nc1C(Br)Br | 99.8% | 38.2 µM | 11.4 µM | – | –
16 | O=C(NCCO)c1sc(-c2ccc(Cl)cc2)nc1C(Br)Br | 99.8% | 40.8 µM | 2.9 µM | – | –
17 | O=C(NC[C@@H](O)CO)c1sc(-c2ccc(Cl)cc2)nc1C(Br)Br | 99.9% | 158 µM | 1.1 µM | – | –
18 | CCc1nc(-c2ccc(Cl)cc2)sc1C(=O)OC | -56.7% | – | – | – | –

Row | SMILES | inhibition (INH) (Yellow fever virus [1]) | GI50 at 36 h [2] | EC50 (Yellow fever virus [3]) | selectivity ratio [4] | half-life [5]
19 | COC(=O)c1sc(-c2ccc(Cl)cc2)nc1C(C)C | 14.7% | 49.6 µM | 58.7 µM | – | –
20 | COC(=O)c1sc(-c2ccc(Cl)cc2)nc1C(C)(C)C | 20.9% | – | – | – | –
21 | CCOC(=O)c1sc(-c2ccc(Cl)cc2)nc1-c1ccco1 | 50.3% | 465 µM | 311 µM | – | –
22 | COCc1nc(-c2ccc(Cl)cc2)sc1C(=O)OC | 38.1% | 388 µM | 158 µM | – | –
23 | CNC(=O)c1sc(-c2ccc(Cl)cc2)nc1COC | 99.7% | 50.8 µM | 2.9 µM | – | –
24 | CNC(=O)c1sc(-c2ccc(Cl)cc2)nc1C=O | 37.5% | – | – | – | –
25 | COC(=O)c1sc(-c2ccc(Cl)cc2)nc1C#N | 7.8% | – | – | – | –
26 | COC(=O)c1sc(-c2ccc(Cl)cc2)nc1C(Cl)Cl | 99.9% | 34.1 µM | 52.8 µM | – | –
27 | COC(=O)c1sc(-c2ccc(Cl)cc2)nc1CBr | 99.9% | 74.6 µM | 1.6 µM | – | –
28 | COC(=O)c1sc(-c2ccc(Cl)cc2)nc1CS(C)(=O)=O | -74.7% | – | – | – | –
29 | COC(=O)c1nc(-c2ccc(Cl)cc2)sc1C(=O)OC | 30.1% | – | – | – | –
30 | COCc1nc(-c2ccc(Cl)cc2)sc1C(=O)N(C)C | 11.3% | – | – | – | –
31 | CN(C)C(=O)c1sc(-c2ccc(Cl)cc2)nc1C=O | 5.5% | – | – | – | –
32 | COC(=O)c1nc(-c2ccc(Cl)cc2)sc1C(=O)N(C)C | 74% | 99.7 µM | 51 µM | – | –
33 | Cc1noc(-c2sc(-c3ccc(Cl)cc3)nc2C=O)n1 | 99.6% | 163 µM | 26.5 µM | – | –
34 | COC(=O)c1nc(-c2ccc(Cl)cc2)sc1-c1nc(C)no1 | 1.5% | – | – | – | –
35 | COC(=O)c1sc(-c2ccc(Cl)cc2)nc1C(Br)Br | 99.6% | 222 µM | 2.8 µM | 79 | 1.42 h
36 | O=C(N[C@@H]1OC(CO)C(O)[C@H](O)[C@H]1O)c1sc(-c2ccc(Cl)cc2)nc1C(Br)Br (single isomer, unassigned) | 43.4% | – | – | – | –
